According to article PMC3760157 (Bioorganic & medicinal chemistry letters, 2013):
Where a name gives a salt, the structure may show the parent alone.

Tests used:
[1] = system: C. albicans SC5314; test: In vivo efficacy in mouse model of systemic candidiasis; conditions: 5 and 25 mg/kg
[2] = system: C. albicans, Candida glabrata, Candida krusei, Aspergillus fumigatus, and C. neoformans; test: In vitro antifungal testing, range over all tested pathogens; type: cell-based; conditions: range over the five fungal pathogens
Outline: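 Broth microdilution. MIC is the lowest concentration with no detectable growth. For MFC, 5 μL from each clear well was moved to agar and incubated at 35°C: 48 h for Candida spp. and A. fumigatus, 72 h for C. neoformans. […] Values are means of three independent experiments (two for one analogue).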

[3] = In vitro cytotoxicity; type: cell-based; conditions: African green monkey, Vero cells (African green monkey kidney fibroblast)
Outline: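 Vero (African green monkey kidney) cell growth assay. […] Test compounds went up to 25 μg/mL and the doxorubicin control up to 5 μg/mL. Values are means of three independent experiments.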

[4] = system: C. albicans ATCC 90028; test: In vitro antifungal testing; type: cell-based, Candida albicans; conditions: from MIC/MFC
[5] = patients with leishmania; cited from earlier work
[6] = system: fungi; conditions: antifungal activity; cited from earlier work

| Structure (SMILES) | IC50 [3] | further results |
| --- | --- | --- |
| CCCCCCCCCCCCCCCCOP(=O)([O-])OCC[N+](C)(C)Cc1ccccc1 [Compound 3a, N-benzyl-N,N-dimethyl-2-{[(hexadecyloxy)hydroxyphosphinyl]oxy}ethanaminium inner salt] | > 25 µg/mL | Survival rate of mice vs PBS control, oral administration [1]: did not enhance the survival rate; MFCs, range against all tested pathogens [2]: 2.5 to 15.0 µg/mL; MICs, range against all tested pathogens [2]: 2.5 to 5.0 µg/mL; fold less potent than amphotericin B [4]: 2- to 3 fold |
| CCCCCCCCCCCCCCOP(=O)([O-])OCC[N+](C)(C)Cc1ccccc1 [Compound 3b] | > 25 µg/mL | – |
| CCCCCCCCCCCCCCCCCCOP(=O)([O-])OCC[N+](C)(C)Cc1ccccc1 [Compound 3c] | > 25 µg/mL | – |
| CCCCCCCCCCCCCCCCOP(=O)([O-])OCC[N+](C)(C)Cc1ccc([N+](=O)[O-])cc1 [Compound 3d, N,N-dimethyl-N-(4-nitrobenzyl)-2-{[(hexadecyloxy)hydroxyphosphinyl]oxy}ethanaminium inner salt] | > 25 µg/mL | MICs, range against all tested pathogens [2]: 2.5 to 5.0 µg/mL; fold less potent than amphotericin B [4]: 2- to 3 fold |
| CCCCCCCCCCCCCCCCOP(=O)([O-])OCC[N+](C)(C)Cc1ccc(OC)cc1 [Compound 3e, N-(4-methoxybenzyl)-N,N-dimethyl-2-{[(hexadecyloxy)hydroxyphosphinyl]oxy}ethanaminium inner salt] | > 25 µg/mL | MICs, range against all tested pathogens [2]: 2.5 to 5.0 µg/mL |
| CCCCCCCCCCCCCCCCOP(=O)([O-])OCC[N+](C)(C)Cc1ccc(Cl)cc1 [Compound 3f] | > 25 µg/mL | – |
| CCCCCCCCCCCCCCCCOP(=O)([O-])OCC[N+](C)(C)Cc1ccc(Br)cc1 [Compound 3g] | > 25 µg/mL | – |
| CCCCCCCCCCCCCCCCOP(=O)([O-])OCC[N+](C)(C)C/C=C/c1ccccc1 [Compound 3h] | > 25 µg/mL | – |
| C=CC[N+](C)(C)CCOP(=O)([O-])OCCCCCCCCCCCCCCCC [Compound 3i] | > 25 µg/mL | – |
| COc1cccc2c1C(=O)c1c(O)c3c(c(O)c1C2=O)C[C@@](O)(C(=O)CO)C[C@@H]3O[C@H]1C[C@H](N)[C@H](O)[C@H](C)O1 [Doxorubicin, reference compound] | > 5 µg/mL | – |
| CCCCCCCCCCCCCCCCOP(=O)([O-])OCC[N+](C)(C)C [Miltefosine, hexadecylphosphocholine] | > 25 µg/mL | half-life, first elimination [5]: 7 days; half-life, terminal elimination [5]: 31 days |
| CCCCCCCC/C=C\CCCCCCCCCCCCOP(=O)([O-])OCC[N+](C)(C)C [erucylphosphocholine] | – | fold less potent than miltefosine [6]: 8 fold |
